Test results: ChEMBL document CHEMBL4425108, “A Selective and Slowly Reversible Inhibitor of l-Type Amino Acid Transporter 1 (LAT1) Potentiates Antiproliferative Drug Efficacy in Cancer Cells” (J Med Chem, 2016)
The source made the active and inactive calls. The calls are words filed in the database; no cut-off is given here.

Columns and labels:
[1] = target: T1, Large neutral amino acids transporter small subunit 1 (Homo sapiens, UniProt Q01650); experiment: Competitive inhibition of [14C]-L-leucine uptake at LAT1 in human MCF7 cells at 25 uM preincubated for 10 mins followed by addition of substrate measured during 5 mins by liquid scintillation counting; format: cell-based
Outline: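 MCF-7 cells seeded 1 × 10^5/well, used one day later. Washed and pre-incubated 10 min at 37 °C in choline-chloride HBSS (Na+-free, 25 mM HEPES, pH 7.4), then 5 min at 37 °C with 0.157 µM [14C]-L-leucine plus 1-1000 µM inhibitor (DMSO blank). Ice-cold washes, NaOH lysis, scintillation counting. IC50 by nonlinear regression over 8 concentrations. Mean ± SD, n=3.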

[2] = target: T2, Large neutral amino acids transporter small subunit 2 (Homo sapiens) (UniProt Q9UHI5); experiment: Competitive inhibition of [14C]-L-alanine uptake at LAT2 in human MCF7 cells at 50 to 1000 uM measured during 5 mins by liquid scintillation counting; format: cell-based
T2 sequence (whole entry): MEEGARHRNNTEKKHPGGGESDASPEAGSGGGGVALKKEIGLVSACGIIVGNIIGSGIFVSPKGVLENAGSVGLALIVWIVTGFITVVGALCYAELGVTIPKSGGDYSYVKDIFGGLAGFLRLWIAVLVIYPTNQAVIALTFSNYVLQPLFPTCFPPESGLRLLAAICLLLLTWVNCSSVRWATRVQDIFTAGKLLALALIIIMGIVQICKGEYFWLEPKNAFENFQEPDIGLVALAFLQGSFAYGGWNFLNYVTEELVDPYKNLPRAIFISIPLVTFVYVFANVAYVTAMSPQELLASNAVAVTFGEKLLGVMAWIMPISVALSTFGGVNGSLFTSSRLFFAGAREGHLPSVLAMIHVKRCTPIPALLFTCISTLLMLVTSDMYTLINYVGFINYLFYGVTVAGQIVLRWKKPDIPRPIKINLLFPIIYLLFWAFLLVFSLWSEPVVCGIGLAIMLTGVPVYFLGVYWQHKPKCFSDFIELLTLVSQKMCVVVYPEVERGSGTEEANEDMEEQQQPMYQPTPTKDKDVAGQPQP
Outline: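 MCF-7 cells were seeded at 1 × 10^5 cells/well and used one day later. Cells were washed and pre-incubated 10 min at 37 °C in HEPES-buffered HBSS (choline chloride, pH 7.4). Uptake of 10.0 µM [14C]-L-alanine ran 5 min at 37 °C with test agent (1–1000 µM) or DMSO blank. Cells were then given three ice-cold washes, lysed in 0.1 M NaOH and counted by liquid scintillation; n=3.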

[3] = target: T1, Large neutral amino acids transporter small subunit 1; experiment: Competitive binding to LAT1 in human MCF7 cells at 100 uM after 30 mins in presence of OATP 1A2/2B1 inhibitor naringin by HPLC analysis; format: cell-based
Outline: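 MCF-7 cells incubated 30 min at 37 °C in HBSS (pH 7.4) holding 100 µM test compound plus 500 µM competitor. Cells washed three times with ice-cold HBSS and lysed in 0.1 M NaOH. Cell-associated compound measured by HPLC against a lysate-spiked standard curve and normalised to protein. Mean ± SD, n=3.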

[4] = Metabolic stability in mouse liver S9 fraction at 37 degreeC in presence of NADPH regenerating system measured after 2 hrs by HPLC analysis; format: ADME, subcellular; conditions: s9, 2 h
[5] = target: T1, Large neutral amino acids transporter small subunit 1; experiment: Inhibition of LAT1 in human MCF7 cells assessed as potentiation of cisplatin-induced antiproliferative activity by measuring reduction in cell viability at 25 uM measured after 72 hrs by resazurin dye-based fluorimetric analysis
Outline: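 MCF-7 cells seeded 2 × 10^4/well on collagen-coated plates, treated one day later in growth medium with inhibitor (25 or 100 µM) plus bestatin or cisplatin (100 µM) for up to 3 days. Viability read daily by resazurin fluorescence (ex 560/em 590 nm). Viability is treated relative to untreated control. Mean ± SD, n=3.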

[6] = Fraction unbound in mouse heart at 23 umol/kg, ip administered as bolus by LC-MS analysis; format: ADME, organism-based
Outline: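 Unbound fraction was measured by equilibrium dialysis at 100 µM in mouse plasma and in brain, liver, kidney, heart and prostate homogenates.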

[7] = Tmax in mouse kidney at 23 umol/kg, ip administered as bolus by LC-MS analysis; format: ADME, organism-based
Outline: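 Adult male mice (25 ± 5 g) given a single i.p. bolus of 23 µmol/kg, dosing solution 1.36 mM in 10% (v/v) DMSO, 20% (w/v) hydroxypropyl-β-cyclodextrin, 0.9% NaCl in water. Decapitation at time points 10–480 min; plasma, brain, liver, prostate, kidney, heart collected. Acetonitrile precipitation with repaglinide internal standard, LC-MS (ESI positive). tmax and t½β taken from concentration-time data; mean ± SEM, n=3.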

T1 sequence (Q01650 whole entry): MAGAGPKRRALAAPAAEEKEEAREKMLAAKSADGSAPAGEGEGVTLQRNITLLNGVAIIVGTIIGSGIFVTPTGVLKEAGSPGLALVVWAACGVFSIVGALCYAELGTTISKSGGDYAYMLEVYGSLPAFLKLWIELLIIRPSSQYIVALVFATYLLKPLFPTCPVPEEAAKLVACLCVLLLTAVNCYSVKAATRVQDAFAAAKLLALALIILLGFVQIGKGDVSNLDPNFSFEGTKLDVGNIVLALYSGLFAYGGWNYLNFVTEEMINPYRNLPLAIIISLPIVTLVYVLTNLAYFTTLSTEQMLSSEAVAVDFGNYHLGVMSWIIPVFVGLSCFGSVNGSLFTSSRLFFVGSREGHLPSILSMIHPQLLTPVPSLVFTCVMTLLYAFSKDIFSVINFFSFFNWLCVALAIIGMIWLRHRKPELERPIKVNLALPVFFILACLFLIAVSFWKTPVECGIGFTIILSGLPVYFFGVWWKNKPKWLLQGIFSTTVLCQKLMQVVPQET

inhibition [1]: 55.1%
inhibition [2]: inactive
Activity [3]: Active
Stability [4]: Stable
fraction unbound [6]: 0.0162
Tmax [7]: 10 min
SMILES: CNC(=O)COc1ccc(-c2c(C#N)c(NC(=O)c3cccc(C[C@H](N)C(=O)O)c3)n3c(nc4ccccc43)c2C#N)cc1
Activity [5]: 49.7%
